Most compounds without a hit are left out; they make up all but 3.7% or so of the library.
CHO parental Ca: signal in parental CHO cells, OX1R antagonist counter-screen; parental CHO-K1, ATP-induced calcium, Fluo-8 fluorescence; inhibition, % at 5.6 µM; 330,000 compounds, 0.63% hits;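 active = inhibition above that plate's mean sample inhibition plus 3 SD, cut at about 26% in these data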;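 also: 0% = ATP-challenged DMSO wells and 100% = DMSO wells without ATP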
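Measured by: calcium-sensitive Fluo-8 fluorescence / Test system: CHO parental line / Controls: ATP-challenged DMSO wells low, unchallenged DMSO wells high / Measure: % inhibition / Compound: single nominal dose of 5.6 µM per compound / Replicates: single well per compound, no replicates / Reagent: ATP as calcium-mobilizing challenge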
PGE2 EP2 inh: inhibitors of human EP2 prostaglandin E2 receptor; inhibition, % at 25 µM; C6 glioma cells expressing human EP2, cAMP TR-FRET; cells stimulated with saturating PGE2; 260,000 compounds, 0.52% hits; AID 1422;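 active = percent inhibition above 40 after rounding to a whole number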;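 also: rat C6 glioma host cells with rolipram phosphodiesterase inhibitor present; the protocol text gives 20 µM as final concentration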
OX1R antag-1: blocks the human orexin 1 receptor; O43613; inhibition, % at 6.6 µM; OX1R-expressing cells, FRET antagonist read-out; AID 485270; 330,000 compounds, 1.8% hits; in the data active = inhibition mostly above about 38%, no sharp cut-off; inactive = mostly below about 40%;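 also: 0% = agonist challenge alone and 100% = reference antagonist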
GPR7 antag: human neuropeptides B/W receptor 1 antagonism. P48145. GPR7-expressing cells, fluorescence antagonist assay. inhibition, % at 4.4 µM. 290,000 compounds, 1.1% hits. AID 1861; in the data active = inhibition above about 16%, passing the limit was not always enough;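 also: cells stimulated with the agonist NPW; 0% = agonist with vehicle and 100% = vehicle without agonist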
Target sequence (P48145 whole entry, looked up): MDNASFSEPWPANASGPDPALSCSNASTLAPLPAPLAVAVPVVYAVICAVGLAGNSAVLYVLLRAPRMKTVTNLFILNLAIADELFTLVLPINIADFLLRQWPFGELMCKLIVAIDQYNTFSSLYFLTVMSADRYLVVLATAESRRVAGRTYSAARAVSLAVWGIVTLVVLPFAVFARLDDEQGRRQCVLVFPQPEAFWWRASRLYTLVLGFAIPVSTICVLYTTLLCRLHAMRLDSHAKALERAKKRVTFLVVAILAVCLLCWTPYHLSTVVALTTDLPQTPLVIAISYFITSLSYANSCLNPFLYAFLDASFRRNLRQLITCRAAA
OX1R antag-2: blocks the human orexin 1 receptor | O43613 | CHO/OX1R cells, Fluo-8 calcium fluorescence, orexin A | inhibition, % at 5 µM | 330,000 compounds, 0.43% hits | AID 434989;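 active = inhibition above its plate's threshold, mean inhibition of all tested compounds on the plate plus 3 SD, cut at about 37% in these data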;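 also: 0% = orexin A challenge wells and 100% = SB-334867-A antagonist wells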
EP2 modulator: EP2 receptor (human) modulation; P43116; EP2-expressing cells, cAMP HTRF FRET, PGE2 co-stimulation; induction, % at 25 µM; 260,000 compounds, 0.83% hits; AID 940;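 active = compounds whose cAMP rise, as percent of the full-agonist control response, exceeds 60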;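 also: rat C6 glioma line stably carrying human EP2 under a CMV promoter; the protocol text gives 20 µM as final concentration; 100% = response of wells given 1 µM PGE2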
GPR7 antag cf: human GPR7 antagonism, confirmation assay | GPR7-expressing cells, calcium fluorescence antagonist mode | inhibition, % at 4.4 µM | 2,400 compounds, 52% hits | shares compounds with GPR7 antag; in the data active = inhibition above about 24%;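 also: stimulated with the GPR7 agonist NPW; 0% = agonist plus vehicle and 100% = vehicle alone without agonist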
MCHR1 antagonist: counter-screen for GPR7 antagonists: antagonists of human MCHR1; inhibition, % at 4.4 µM; shares compounds with GPR7 antag; MCHR1-expressing cells, fluorescence antagonist assay; 2,400 compounds, 62% hits; in the data active = inhibition above about 22%;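 also: 0% = vehicle with agonist and 100% = vehicle without agonist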
An asterisk follows results filed as active; x = no result shown.

SMILES	CHO parental Ca	PGE2 EP2 inh	OX1R antag-1	GPR7 antag	OX1R antag-2	EP2 modulator	GPR7 antag cf	MCHR1 antagonist
CCN(CC)S(=O)(=O)c1cccc(N=NC2=C(O)CCCC2=O)c1	-2	5	12	-9	-17	4	x	x
C=CCN(CC(=O)Nc1c(C)cccc1CC)C(=O)SCCC	-18	6	16	27*	-18	48	20	18
N#Cc1cn(CCOC(=O)c2cccc(C(F)(F)F)c2)c(=O)[nH]c1=O	-8	8	14	5	-11	16	x	x
CN1C(=O)C(CC(=O)Nc2ccc(F)cc2)N(CCCc2ccccc2)C1=S (stereo unspecified)	4	12	52	26*	48*	-24	24*	41*
Cc1cc(C(=O)OCC(=O)Nc2ccc(F)cc2[N+](=O)[O-])c2ccccc2n1	-26	8	12	3	-25	16	x	x
Cc1cccc(-c2cc3nc(C)cc(N4CC(C)CC(C)C4)n3n2)c1 (stereo unspecified)	-32	9	-12	-7	-28	57	x	x
O=C(NCC1CC1)Nc1ccccc1F	-1	x	-1	99*	12	x	-7	14
Cc1nc(SCC(=O)N2CC(=O)Nc3ccccc32)nc(C)c1C	-15	3	14	-6	-10	34	x	x
O=C(NNC(=S)NCc1ccccc1)c1ccc(Br)cc1	-8	x	28	-6	-19	x	x	x
CC(=O)c1sc(-c2ccc(F)cc2F)nc1C	-1	18	5	-8	-12	8	x	x
CCC(CC)C(=O)Nc1ccc(Cl)c(Cl)c1	7	7	66	-16	19	-46	x	x
O=C(CSc1nnc(Cc2cccs2)n1Cc1ccco1)Nc1ccc(Cl)cc1Cl	-8	3	31	28*	-35	36	31*	34*
CC(C)(C)N(NC(=O)c1ccccc1)C(=O)c1cccc(C(=O)N(NC(=O)c2ccccc2)C(C)(C)C)c1	-20	13	16	42*	-6	21	31*	23*
COc1cccc(C(=O)NC2CCN(C(=O)N3c4ccccc4Sc4ccccc43)CC2)c1	-2	23	8	-9	10	17	x	x
CC(C)(CO)NC(=O)Nc1ccc(Cl)c(Cl)c1	13	11	2	26*	2	-67	-6	10
O=C(CCc1nc2ccccc2c(=O)[nH]1)NNC(=O)c1ccccc1Cl	-7	x	12	x	3	x	x	x
N#Cc1cccc(NC(=O)COC(=O)C2CCC2)c1	8	x	9	x	-16	x	x	x
CCc1ccc(CN(Cc2cccnc2)C(=O)/C=C/c2ccc(OC)cc2)cc1	-8	x	20	39*	-10	x	32*	49*
Cc1ccc(NC(=O)Nc2ccc(F)cc2)cc1Cl	41*	2	61	28*	36	-54	9	52*
O=S(=O)(c1ccc(OCC(O)CN2CCN(c3ccccc3)CC2)cc1)N1CCOCC1 (stereo unspecified)	-17	9	22	25*	8	2	5	12
CCOc1ccc(C(=O)Nc2cccc3ncccc23)cc1Br	-24	12	12	26*	-34	-57	3	9
Cc1nc2nc[nH]n2c(=O)c1CCC(C)C	-9	9	10	3	-15	17	x	x
CCC(=O)N1c2ccc(S(=O)(=O)N3CCN(c4ccc([N+](=O)[O-])cc4)CC3)cc2CC1C (stereo unspecified)	27	x	24	36*	20	x	33*	44*
Cc1cccc(Cn2c(C)nc3ccc([N+](=O)[O-])cc3c2=O)c1	1	x	36	45*	-22	x	36*	43*
Cc1ccccc1OC(C)C(=O)N1CCC(Cc2ccccc2)CC1 (stereo unspecified)	-13	x	35	28*	-21	x	19	36*
SMILES	CHO parental Ca	PGE2 EP2 inh	OX1R antag-1	GPR7 antag	OX1R antag-2	EP2 modulator	GPR7 antag cf	MCHR1 antagonist
O=C(Cn1ncc(N2CCOCC2)c(Cl)c1=O)c1ccc(Cl)cc1	-11	8	7	3	-3	-1	x	x
Cc1nnc(SCC(=O)Nc2nccs2)n1N	-10	x	6	x	-9	x	x	x
CC(C)Cc1ccc(C(C)C(=O)Nc2cccnc2)cc1 (stereo unspecified)	69*	x	20	54*	90*	x	46*	68*
CCOCCCNC(=O)CN1C(=O)/C(=C\c2ccc(C)cc2)Sc2ccccc21	-26	2	60	-13	4	7	x	x
COc1ccc(-n2c(=S)[nH]c3cc(C(=O)NCc4ccccc4OC)ccc3c2=O)c(OC)c1	2	x	9	26*	8	x	38*	39*
CCOC(=O)c1c(C)n(-c2ccc(F)cc2)c2ccc(O)cc12	-21	x	1	72*	-12	x	-4	-14
NC(=O)c1ccccc1NC(=O)c1cccc(C(=O)Nc2ccccc2C(N)=O)n1	3	x	21	x	0	x	x	x
O=[N+]([O-])c1ccc(NC(=S)NCCc2ccc(Cl)cc2)cc1	69*	74*	71*	49*	64*	-18	65*	70*
COc1ccc(-c2nnc(SCC(=O)c3ccc(C)c(C)c3)o2)cc1OC	x	11	x	x	x	-20	x	x
COc1ccc(-n2nc(C(N)=O)c(O)cc2=O)cc1	3	5	10	-1	-20	4	x	x
Cc1cccc(OCCNc2ccc([N+](=O)[O-])cn2)c1	1	8	25	32*	-5	-16	48*	39*
COc1ccc(N/C(N)=N/c2nc(CSc3nnc(C)s3)cc(=O)[nH]2)cc1	-7	4	12	1	-24	3	x	x
CN(C1CCCCC1)S(=O)(=O)c1ccc(-n2cnnn2)cc1	-2	8	14	1	-3	14	x	x
COc1cccc(CN2CCN(Cc3cc4ccccc4[nH]3)CC2CCO)c1 (stereo unspecified)	3	13	5	67*	12	-15	79*	81*
Cc1c(C(=O)OCc2ccccc2)nnn1-c1nonc1N	4	10	6	21*	-8	39	-3	6
CC(Sc1nnc2ccccn12)C(=O)NCc1ccc2c(c1)OCO2 (stereo unspecified)	-13	2	0	2	7	17	x	x
CCC(c1nnnn1Cc1ccc(F)cc1)N1CCN(C2CCCCC2)CC1 (stereo unspecified)	-22	24	36	46*	-3	-7	43*	29*
CN1CCC(Oc2ccccc2Sc2ccc(C(F)(F)F)cc2)CC1	-5	12	9	27*	-4	-71	30*	64*
Cc1ccc(S(=O)(=O)CCC(=O)OCC(=O)c2c(N)n(CC(C)C)c(=O)n(C)c2=O)cc1	-6	x	15	-15	-11	x	x	x

Bioassay records from PubChem BioAssay.
